Reference: ChEMBL document CHEMBL3259767, “Design, synthesis and biological evaluation of Pontin ATPase inhibitors through a molecular docking approach” (Bioorg Med Chem Lett, 2014)
The source made the active and inactive calls. No cut-off for these calls is given here.

Legend:
[1] = tested on: MCF7; assay: Antiproliferative activity against human MCF7 cells at 10 uM after 72 hrs; type: functional, cell-based
Method in brief: (§1)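 Cells exposed to compound for 72 h. IC50 values come from KB and HL60 cells. Single-point screening was run at 10^-5 M.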

[2] = tested on: HCT-116; assay: Antiproliferative activity against human HCT116 cells at 10 uM after 72 hrs; type: functional, cell-based; method in brief: as §1
[3] = tested on: HL-60; assay: Antiproliferative activity against human HL60 cells at 10 uM after 72 hrs; type: functional, cell-based; method in brief: as §1
[4] = tested on: KB; assay: Antiproliferative activity against human KB cells at 10 uM after 72 hrs; type: functional, cell-based; method in brief: as §1
[5] = target: RuvB-like 1 (Homo sapiens) (UniProt Q9Y265); assay: Inhibition of human recombinant his-tagged pontin expressed in Escherichia coli BL21 assessed as reduction in inorganic phosphate release at 100 uM after 10 mins by malachite green-based colorimetric assay
RuvB-like 1 (Homo sapiens), sequence (Q9Y265 whole entry): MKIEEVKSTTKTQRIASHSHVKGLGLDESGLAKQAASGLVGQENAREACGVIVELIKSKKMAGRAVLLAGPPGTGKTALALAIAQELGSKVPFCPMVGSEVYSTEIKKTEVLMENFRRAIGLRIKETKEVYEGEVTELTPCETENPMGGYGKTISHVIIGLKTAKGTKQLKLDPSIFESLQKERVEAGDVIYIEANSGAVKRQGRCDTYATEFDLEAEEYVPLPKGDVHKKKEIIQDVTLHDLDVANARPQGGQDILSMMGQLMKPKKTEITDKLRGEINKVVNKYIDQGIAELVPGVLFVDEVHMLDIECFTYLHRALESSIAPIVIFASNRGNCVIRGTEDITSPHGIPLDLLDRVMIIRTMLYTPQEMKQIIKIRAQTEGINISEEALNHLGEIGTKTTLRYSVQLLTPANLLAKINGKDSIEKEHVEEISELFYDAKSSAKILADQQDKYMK
Method in brief: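 Pontin ATPase activity was measured as inorganic phosphate release by malachite green assay, with compounds tested at 100 µM.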

[6] = tested on: HL-60; assay: Induction of apoptosis in human HL60 cells assessed as caspase 3 activity measured as cleavage of DEVD at 5 uM after 24 hrs by FACS analysis relative to control; type: functional
Method in brief: (§2)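 Caspase 3 activity was read in HL60 cells after 24 or 48 h treatment at 5–50 µM, with doxorubicin 1 µM as positive control. Activity is expressed relative to untreated HL60, set at 100.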

[7] = tested on: HL-60; assay: Antiproliferative activity against human HL60 cells after 72 hrs; type: functional, cell-based; details: HL-60, 72 h; method in brief: as §1
[8] = tested on: KB; assay: Antiproliferative activity against human KB cells after 72 hrs; type: functional, cell-based; method in brief: as §1
[9] = Antiproliferative activity against human EPC cells after 72 hrs; type: cell-based
[10] = tested on: HL-60; assay: Induction of apoptosis in human HL60 cells after 24 to 48 hrs by FACS analysis; type: functional, cell-based
Method in brief: (§3)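 HL60 cells were labelled with annexin and 7-AAD after 24 or 48 h exposure at 5, 20 or 50 µM, with doxorubicin 100 nM as reference. FACS sorted cells into intact, early apoptotic, late apoptotic and necrotic fractions, given as percentages.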

[11] = tested on: HL-60; assay: Induction of apoptosis in human HL60 cells at 20 uM after 24 hrs by FACS analysis; type: functional, cell-based; method in brief: as §3
[12] = tested on: HL-60; assay: Induction of apoptosis in human HL60 cells at 20 uM after 48 hrs by FACS analysis; type: functional, cell-based; method in brief: as §3
[13] = tested on: HL-60; assay: Induction of apoptosis in human HL60 cells at 50 uM after 24 hrs by FACS analysis relative to control; type: functional; method in brief: as §3
[14] = tested on: HL-60; assay: Induction of apoptosis in human HL60 cells assessed as caspase 3 activity measured as cleavage of DEVD at 10 uM after 24 hrs by FACS analysis relative to control; type: functional; method in brief: as §2
[15] = tested on: HL-60; assay: Induction of apoptosis in human HL60 cells assessed as caspase 3 activity measured as cleavage of DEVD at 20 uM after 24 hrs by FACS analysis relative to control; type: functional; method in brief: as §2
[16] = tested on: HL-60; assay: Induction of apoptosis in human HL60 cells assessed as caspase 3 activity measured as cleavage of DEVD at 50 uM after 24 hrs by FACS analysis relative to control; type: functional; method in brief: as §2
[17] = tested on: HL-60; assay: Induction of apoptosis in human HL60 cells assessed as caspase 3 activity measured as cleavage of DEVD at 5 uM after 48 hrs by FACS analysis relative to control; type: functional; method in brief: as §2
[18] = tested on: HL-60; assay: Induction of apoptosis in human HL60 cells assessed as caspase 3 activity measured as cleavage of DEVD at 10 uM after 48 hrs by FACS analysis relative to control; type: functional; method in brief: as §2
[19] = tested on: HL-60; assay: Induction of apoptosis in human HL60 cells assessed as caspase 3 activity measured as cleavage of DEVD at 20 uM after 48 hrs by FACS analysis relative to control; type: functional; method in brief: as §2
[20] = tested on: HL-60; assay: Induction of apoptosis in human HL60 cells assessed as caspase 3 activity measured as cleavage of DEVD at 50 uM after 48 hrs by FACS analysis relative to control; type: functional; method in brief: as §2
[21] = tested on: HL-60; assay: Induction of apoptosis in human HL60 cells assessed as caspase 3 activity measured as cleavage of DEVD after 24 to 48 hrs by FACS analysis relative to control; type: functional, cell-based; method in brief: as §2
[22] = tested on: HL-60; assay: Induction of necrosis in human HL60 cells assessed as LDH release at >20 uM after 24 hrs; type: functional, cell-based
Method in brief: (§4)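 Necrosis marker: LDH released into the culture medium and total LDH were measured in HL60 cells after 24 or 48 h treatment at 5–50 µM, with doxorubicin 1 µM as control.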

[23] = tested on: HL-60; assay: Induction of necrosis in human HL60 cells assessed as decrease in total LDH after 48 hrs; type: functional, cell-based; method in brief: as §4
[24] = tested on: HL-60; assay: Cell cycle arrest in human HL60 cells assessed as accumulation at subG1 phase at 5 uM after 24 hrs by propidium iodide-based flow cytometry (reference value: 1.2 %); type: functional
Method in brief: (§5)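 HL60 cells were treated for 24 h at 5, 20 or 50 µM, with doxorubicin 50 nM as control. DNA was stained with propidium iodide and analysed by flow cytometry. Results are the percentage of cells in subG1, G0/G1, S and G2/M.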

[25] = tested on: HL-60; assay: Cell cycle arrest in human HL60 cells assessed as accumulation at subG1 phase at 20 uM after 24 hrs by propidium iodide-based flow cytometry (reference value: 1.2 %); type: functional; method in brief: as §5
[26] = tested on: HL-60; assay: Cell cycle arrest in human HL60 cells assessed as accumulation at subG1 phase at 50 uM after 24 hrs by propidium iodide-based flow cytometry (reference value: 1.2 %); type: functional; method in brief: as §5
[27] = tested on: HL-60; assay: Cell cycle arrest in human HL60 cells assessed as accumulation at G0/G1 phase at 5 uM after 24 hrs by propidium iodide-based flow cytometry (reference value: 47.6 %); type: functional; method in brief: as §5
[28] = tested on: HL-60; assay: Cell cycle arrest in human HL60 cells assessed as accumulation at G0/G1 phase at 20 uM after 24 hrs by propidium iodide-based flow cytometry (reference value: 47.6 %); type: functional; method in brief: as §5
[29] = tested on: HL-60; assay: Cell cycle arrest in human HL60 cells assessed as accumulation at G0/G1 phase at 50 uM after 24 hrs by propidium iodide-based flow cytometry (reference value: 47.6 %); type: functional; method in brief: as §5
[30] = tested on: HL-60; assay: Cell cycle arrest in human HL60 cells assessed as accumulation at S phase at 5 uM after 24 hrs by propidium iodide-based flow cytometry (reference value: 48.7 %); type: functional; method in brief: as §5
[31] = tested on: HL-60; assay: Cell cycle arrest in human HL60 cells assessed as accumulation at S phase at 20 uM after 24 hrs by propidium iodide-based flow cytometry (reference value: 48.7 %); type: functional; method in brief: as §5
[32] = tested on: HL-60; assay: Cell cycle arrest in human HL60 cells assessed as accumulation at S phase at 50 uM after 24 hrs by propidium iodide-based flow cytometry (reference value: 48.7 %); type: functional; method in brief: as §5
[33] = tested on: HL-60; assay: Cell cycle arrest in human HL60 cells assessed as accumulation at G2/M phase at 5 uM after 24 hrs by propidium iodide-based flow cytometry (reference value: 2.5 %); type: functional; method in brief: as §5
[34] = tested on: HL-60; assay: Cell cycle arrest in human HL60 cells assessed as accumulation at G2/M phase at 20 uM after 24 hrs by propidium iodide-based flow cytometry (reference value: 2.5 %); type: functional; method in brief: as §5
[35] = tested on: HL-60; assay: Cell cycle arrest in human HL60 cells assessed as accumulation at G2/M phase at 50 uM after 24 hrs by propidium iodide-based flow cytometry (reference value: 2.5 %); type: functional; method in brief: as §5
[36] = tested on: HL-60; assay: Cell cycle arrest in human HL60 cells assessed as accumulation at subG1 phase after 24 hrs by propidium iodide-based flow cytometry; type: functional; method in brief: as §5
[37] = tested on: HL-60; assay: Induction of necrosis in human HL60 cells assessed as decrease in total LDH at 1 uM after 48 hrs; type: functional, cell-based; method in brief: as §4

With N[C@@H](Cc1c[nH]c2ccccc12)C(=O)Nc1ccc(-c2c(O)c3ccccc3[nH]c2=O)cc1 the Activity [1] was “inactive”, the Activity [2] was “inactive” and the Activity [3] was “inactive”. The Activity [4] was “inactive”.
For O=C(O)[C@@H](Cc1c[nH]c2ccccc12)NCc1ccc(-c2c(O)c3ccccc3[nH]c2=O)cc1, the inhibition [5] was “inactive”, the Activity [1] was “inactive” and the Activity [2] was “inactive”. The Activity [3] was “inactive” and the Activity [4] was “inactive”.
In the case of N[C@@H](Cc1c[nH]c2ccccc12)C(=O)Nc1ccc(-c2c(O)c(-c3ccccc3)c[nH]c2=O)cc1, the Activity [6] is reported as 116%, the inhibition [5] is reported as “Active” and the Activity [1] is reported as “Active”. For the same compound, the Activity [2] was “Active”, the Activity [3] was “Active” and the Activity [4] was “Active”. For the same compound, the IC50 [7] was 15 µM, the IC50 [8] was 9 µM and the IC50 [9] was 25 µM. The Activity [10] was “Dose-dependent effect”, the Activity [11] was “Active” and the Activity [12] was “Active”. The Activity [13] was 95%, the Activity [14] was 111% and the Activity [15] was 134%. It also gave an Activity [16] of 306%, an Activity [17] of 119% and an Activity [18] of 131%. The Activity [19] was 247%, the Activity [20] was 169% and the Activity [21] was “Dose-dependent effect”. For the same compound, the Activity [22] was “Active”, the Activity [23] was “Dose-dependent effect” and the Activity [24] was 2.7%. The Activity [25] was 10.9%, the Activity [26] was 69.5% and the Activity [27] was 48.3%. For the same compound, the Activity [28] was 46.8%, the Activity [29] was 14.7% and the Activity [30] was 44.7%. For the same compound, the Activity [31] was 34.4%, the Activity [32] was 14.6% and the Activity [33] was 4.3%. The Activity [34] was 8%, the Activity [35] was 1.3% and the Activity [36] was “Dose-dependent effect”.
For COc1cccc2c1C(=O)c1c(O)c3c(c(O)c1C2=O)C[C@@](O)(C(=O)CO)C[C@@H]3O[C@H]1C[C@H](N)[C@H](O)[C@H](C)O1, the Activity [37] was “Active”.
With O=C(O)[C@H](Cc1c[nH]c2ccccc12)NCc1ccc(-c2c(O)c3ccccc3[nH]c2=O)cc1 the inhibition [5] was “inactive”, the Activity [1] was “inactive” and the Activity [2] was “inactive”. For the same compound, the Activity [3] was “inactive” and the Activity [4] was “inactive”.
